Measurements taken from article PMC6314015 (Bioorganic & medicinal chemistry, 2018).
“Also recorded” adds a separate entry of the source.

Assays:
[1] = test system: ARPE-19 retinal pigment epithelial cells; experiment: Inherent cytotoxicity, CellTiter-Blue viability; format: cell-based, human; details: 72 h incubation, up to 100 μM
In short: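 Confluent ARPE-19 cells (DMEM/F12 1:1 with 10% FBS, 37 °C, 5% CO2) were washed three times with MEM. Cells were exposed to prochelators at 5–100 μM final in MEM with up to 1% DMSO for 72 h. Viability measured by CellTiter-Blue; triplicate runs, standard deviation.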

[2] = format: binding; details: for calcein fluorescence upon addition of chelator: 4 μM chelator (2 equivalents), 2 μM calcein-Fe^3+, PBS pH 7.4
In short: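 Fe3+-calcein formed by equilibrating 4 μM ferric ammonium citrate with 4 μM calcein in PBS for 4 h. Compounds were freshly made at 100 μM in PBS pH 7.4; for activation, 100 μM prochelator was incubated with 5 mM H2O2 for 12 h. 2 μM Fe3+-calcein plus 4 μM compound or mixture, 2 h, 25 °C; fluorescence at 485/535 nm. Triplicate wells averaged; calcein-only wells = 100%.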

[3] = UV-Vis spectrophotometry of hydrolysis equilibrium in PBS pH 7.4; format: physicochemical; details: for hydrolysis equilibrium constant K: PBS pH 7.4, equilibrated mixtures at various concentrations; for fold improved hydrolytic stability compared to BSIH: from K values
In short: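 DMSO stocks were diluted into PBS pH 7.4 (100 μM). Spectra were recorded in 1-cm quartz cuvettes every 1 min over 30 min; 100 μM isoniazid + 100 μM aldehyde fragment served as reference. For K, equilibrated solutions at several initial concentrations were read at 263 and 321 nm, and component concentrations were solved from fitted extinction coefficients. K = [INH][FBA]/[prochelator], averaged across concentrations.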

[4] = 1H NMR characterization of hydrolytic stability in D2O; format: physicochemical
In short: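 Prochelator stocks (10 mM in DMSO-d6) diluted to 500 μM in D2O with 5% DMSO-d6, or to 200 μM with 2% DMSO-d6 for one analog. Solutions equilibrated 1 h before 1H NMR. Intact prochelator and isoniazid fraction estimated by integrating the hydrazone-compound aromatic peak against the corresponding isoniazid peak.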

ARPE-19 cells [5] = experiment: Cytoprotection against H2O2-induced oxidative damage; format: cell-based, human
In short: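 ARPE-19 cells were grown to confluence (DMEM/F12 1:1, 10% FBS, 37 °C, 5% CO2) and washed with MEM. Cells were pretreated 5 h with prochelators or chelators in MEM, then given 200 μM H2O2 (final) and incubated 19 h more. Viability read by CellTiter-Blue, as % of MEM-only control; H2O2-only as negative control; triplicate, SD.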

ARPE-19 cells [6] = experiment: Cytoprotection against paraquat-induced oxidative damage; format: cell-based, human; details: 10 mM paraquat, 48 h; for cytoprotection against paraquat damage: prochelators; for cytoprotection against paraquat-induced cell death: chelators, Figure S5
[7] = Solubility in aqueous buffers; format: physicochemical; details: aqueous buffer
[8] = cited from earlier work
H9c2 cardiomyoblasts = details: after 72 h; cited from earlier work
[9] = cited from earlier work; remark: listed apart in the source
[10] = comparable solutions (500 μM); cited from earlier work
[11] = same concentration (500 μM); cited from earlier work
[12] = pH 7.4, total ligand 10 µM, iron 1 µM; cited from earlier work
[13] = prochelators, 5 h pre-incubation, 200 μM H2O2, viability after 19 h

SMILES: CC1(C)OB(c2cc3c(cc2/C=N/NC(=O)c2ccncc2)OCO3)OC1(C)C [(MD)BSIH, (E)-N’-((6-(4,4,5,5-tetramethyl-1,3,2-dioxaborolan-2-yl)benzo[d][1,3]dioxol-5-yl)methylene)isonicotinohydrazide]
- cytotoxicity [1]: non-toxic
- increase in chelator released compared to BSIH ([2]; after H2O2 activation): 50%
- hydrolysis equilibrium constant K, fold lower than parent BSIH [3]: ~ 2 fold
- hydrolysis equilibrium constant K [3]: (8.0 ± 0.6) × 10^−6 M
- fold improved hydrolytic stability compared to BSIH [3]: 1.9 fold
- hydrolysis fragments in the equilibrated solution ([4]; 200 μM in D2O, 2% DMSO-d6): 20%
- concentration effective for cytoprotection (ARPE-19 cells [5]; [13]): 25 µM
- cytoprotection against paraquat damage (ARPE-19 cells [6]): dose-dependent recovery of cell viability

SMILES: COc1ccc(/C=N/NC(=O)c2ccncc2)cc1B1OC(C)(C)C(C)(C)O1 [(m-OMe)BIIH, (E)-N’-(4-methoxy-3-(4,4,5,5-tetramethyl-1,3,2-dioxaborolan-2-yl)benzylidene)isonicotinohydrazide]
- UV-Vis spectrum over time in PBS buffer ([3]; PBS buffer, Figure S3): remains unchanged over time
- hydrolysis products by 1H NMR upon dilution in D2O ([4]; 500 μM in D2O, 5% DMSO-d6): no additional peaks corresponding to potential hydrolysis products were observed
- cytoprotection from peroxide damage (ARPE-19 cells [5]; [13]): lack of cytoprotection

SMILES: COc1ccc(/C=N/NC(=O)c2cccnc2)c(B2OC(C)(C)C(C)(C)O2)c1 [(m-OMe)BSNH, (E)-N’-(4-methoxy-2-(4,4,5,5-tetramethyl-1,3,2-dioxaborolan-2-yl)benzylidene)nicotinohydrazide]
- solubility [7]: ≥ 300 µM

SMILES: COc1ccc(/C=N/NC(=O)c2ccncc2)c(O)c1 [(m-OMe)SIH]
- solubility [7]: ≤ 50 µM

SMILES: COc1ccc(/C=N/NC(=O)c2cccnc2)c(O)c1 [(m-OMe)SNH, (E)-N’-(2-hydroxy-4-methoxybenzylidene)nicotinohydrazide]
- solubility [7]: ≥ 300 µM
- calcein fluorescence upon addition of chelator [2]: more than 90%

SMILES: COc1ccc(B2OC(C)(C)C(C)(C)O2)c(/C=N/NC(=O)c2ccncc2)c1 [(p-OMe)BSIH, (E)-N’-(5-methoxy-2-(4,4,5,5-tetramethyl-1,3,2-dioxaborolan-2-yl)benzylidene)isonicotinohydrazide]
- hydrolysis equilibrium constant K [3]: (1.1 ± 0.1) × 10^−5 M
- fold improved hydrolytic stability compared to BSIH [3]: 1.3 fold
- INH at equilibrium ([4]; 500 μM in D2O, 5% DMSO-d6, 1 h equilibration): 15%
- concentration effective for cytoprotection (ARPE-19 cells [5]; [13]): 25 µM
- increase in H2O2-dependent conversion rate relative to the m-Cl compound [8]: ~5 fold

SMILES: COc1ccc(O)c(/C=N/NC(=O)c2ccncc2)c1 [(p-OMe)SIH, (E)-N’-(2-hydroxy-5-methoxybenzylidene)isonicotinohydrazide]
- calcein fluorescence upon addition of chelator [2]: more than 90%
- cytoprotection against paraquat-induced cell death (ARPE-19 cells [6]): ~ 40%

SMILES: C/C(=N\NC(=O)c1ccncc1)c1ccccc1OCc1ccc(B2OC(C)(C)C(C)(C)O2)cc1 [BHAPI]
- TC50 (H9c2 cardiomyoblasts): 37.1 ± 7.7 µM

SMILES: CC1(C)OB(c2ccccc2/C=N/NC(=O)c2ccncc2)OC1(C)C [BSIH, (E)-N’-(2-(4,4,5,5-tetramethyl-1,3,2-dioxaborolan-2-yl)benzylidene)isonicotinohydrazide]
- cytotoxicity [1]: non-toxic
- stability in plasma ([9]; 10 h incubation in plasma): little degradation
- intact prochelator at equilibrium [10]: 80%
- cytoprotection against paraquat damage (ARPE-19 cells [6]): failed to protect cells from paraquat damage; also recorded: lack of cytoprotection
- SIH generated from peroxide activation [11]: 51%

SMILES: CNC(=S)N/N=C/c1ccccc1B1OC(C)(C)C(C)(C)O1 [BSMTH, (E)-N-methyl-2-(2-(4,4,5,5-tetramethyl-1,3,2-dioxaborolan-2-yl)benzylidene)hydrazine-1-carbothioamide]
- cytoprotection from peroxide damage (ARPE-19 cells [5]; [13]): lack of cytoprotection; also recorded: ineffective
- cytoprotection against paraquat damage (ARPE-19 cells [6]): lack of cytoprotection

SMILES: CC1(C)OB(c2ccccc2/C=N/NC(=S)Nc2ccccc2)OC1(C)C [BSPTH, (E)-N-phenyl-2-(2-(4,4,5,5-tetramethyl-1,3,2-dioxaborolan-2-yl)benzylidene)hydrazine-1-carbothioamide]
- cytoprotection from peroxide damage (ARPE-19 cells [5]; [13]): modest cellular protection
- cytoprotection against paraquat damage (ARPE-19 cells [6]): lack of cytoprotection

SMILES: O=C(O)CN(CC(=O)O)Cc1cc2c(cc1O)Oc1cc(O)c(CN(CC(=O)O)CC(=O)O)cc1C21OC(=O)c2ccccc21 [Calcein]
- pFe [12]: 20.3

SMILES: C/C(=N\NC(=O)c1ccncc1)c1ccccc1O [HAPI, (E)-N’-(1-(2-hydroxyphenyl)ethylidene)isonicotinohydrazide, reference compound]
- cytoprotection against paraquat-induced cell death (ARPE-19 cells [6]): ~ 40%

SMILES: O=C(N/N=C/c1ccccc1O)c1ccncc1 [SIH, (E)-N’-(2-hydroxybenzylidene)isonicotinohydrazide]
- stability in buffer ([9]; buffer at pH 7.4): remains intact
- stability in cell culture media and plasma ([9]; cell culture media and plasma): degrades within hours
- cytoprotection against paraquat-induced cell death (ARPE-19 cells [6]): ~ 40%

SMILES: CNC(=S)N/N=C/c1ccccc1O [SMTH, (E)-2-(2-hydroxybenzylidene)-N-methylhydrazine-1-carbothioamide]
- calcein fluorescence upon addition of chelator [2]: no effect on the quenched signal
- cytoprotection from peroxide damage (ARPE-19 cells [5]; chelators, H2O2-stressed cells, Figure S4): no protective effect
- cytoprotection against paraquat-induced cell death (ARPE-19 cells [6]): failed to protect cells

SMILES: Oc1ccccc1/C=N/NC(=S)Nc1ccccc1 [SPTH, (E)-2-(2-hydroxybenzylidene)-N-phenylhydrazine-1-carbothioamide]
- calcein fluorescence upon addition of chelator [2]: failed to fully restore calcein emission
- cytoprotection against paraquat-induced cell death (ARPE-19 cells [6]): ~ 40%
